Assay results as given in ChEMBL document CHEMBL1157262, “A pyrimidine-beta-carboline and other alkaloids from Annona foetida with antileishmanial activity” (J Nat Prod, 2006).

Tests used:
Leishmania braziliensis = assay: Antileishmanial activity against Leishmania braziliensis MHOM/BR/95/IOCL-2033 promastigotes after 24 hrs; type: functional, organism-based
Procedure, shortened: (§1)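 Promastigotes grown in Schneider's Drosophila medium with 20% (v/v) heat-inactivated FCS, harvested late-log; log-phase cells at 4.0 × 10⁶ cells/mL in 96-well trays, 26 °C, 95% air/5% CO₂. Compounds in DMSO, 160–0.16 μg/mL, triplicate per concentration. Viability counted by Neubauer chamber after 24 h; IC50 = concentration inhibiting growth 50%. Pentamidine positive control.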

Leishmania guyanensis = assay: Antileishmanial activity against Leishmania guyanensis MHOM/BR/95/IOCL-2092 promastigotes after 24 hrs; type: functional, organism-based; procedure, shortened: as §1

Compound | IC50 (Leishmania braziliensis) | IC50 (Leishmania guyanensis)
COc1c(OC)c2c3c(nccc3c1OC)C(=O)c1ccccc1-2 [HOMOMOSCHATOLINE] | 321 µM | 104 µM
O=C1c2ccccc2-c2c3c(cc4ccnc1c24)OCO3 [LIRIODENINE] | 58.5 µM | 21.5 µM
N=C(N)c1ccc(OCCCCCOc2ccc(C(=N)N)cc2)cc1 [PENTAMIDINE] | 2.9 µM | 0.9 µM
Nc1nccc(-c2nccc3c2[nH]c2ccccc23)n1 [ANNOMONTINE] | 34.8 µM | > 613 µM
Nc1nccc(-c2nccc3c4ccccc4n(O)c23)n1 | 253 µM | 438 µM
